# This is a sample that favours compounds with a hit; in the whole collection about 1% have one here.
# Fh CTSL1 inh = blocks F. hepatica cathepsin L1 in PFM18AAP counter-screen; recombinant F. hepatica cathepsin L1, Z-Leu-Arg-MCA fluorescence; inhibition, % at 5.96 µM; 0.49% of 300,000 active; AID 1906;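 active means inhibition above the mean of all tested compounds plus 3 SD, set per screening campaign, cut at about 17% in these data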;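 further: 0% = plate median of test compound wells and 100% = 1 µM Z-Phe-Ala-diazomethylketone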
# Hep lipid drop = modulators of hepatic lipid droplet formation | AML12 mouse hepatocytes, oleate lipid droplets, BODIPY imaging | inhibition, % at 6.5 µM | 0.4% of 240,000 active | AID 1656;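 active means lipid droplet intensity inhibited by at least 50%, with more than 500 cells counted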
#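 Test system: AML12 mouse liver cells; schedule: overnight exposure; technique: high-content imaging of BODIPY-stained droplets and DAPI nuclei; read-out: % inhibition of corrected integrated BODIPY droplet signal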
# Arrestin-AP2 inh = inhibitors of human beta-arrestin and AP2 interaction; inhibition, % at 10 µM; 0.31% of 340,000 active; FITC-arrestin peptide / GST-AP2 beads, flow cytometry; AP2 beta2 appendage carries R879A mutation;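 active means inhibition above a set limit, near 3 SD of compounds lacking own fluorescence, cut at about 54% in these data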;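 further: plate controls were DMSO wells for no effect and 5 µM unlabelled arrestin peptide for full effect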
#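 Measured by: flow cytometry, FL1 (488/535 nm); Material: AP2 appendage R879A on GSH beads; Evaluation: percent response; Timing: pre-incubation 12 min, peptide binding 1 h, room temperature; Also added: 50 nM FITC-arrestin peptide; Medium: PBS with 0.05% Tween 20 and 0.1% BSA.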
# pCIP destab = p/CIP protein destabilization. F442A p/CIP-EGFP cells, EGFP fluorescence, 16 h. decrease of EGFP signal, % at 10 µM. Q05BA5. 0.01% of 290,000 active;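 active means EGFP signal decrease of at least 30% at 10 µM or well 3 SD below plate mean, unless failing retest; inactive means the rest, including hits failing retest or dose response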
# Hep lipid conf = hepatic lipid droplet formation inhibition, confirmed; shares compounds with Hep lipid drop; AML12 mouse hepatocytes, BODIPY lipid droplet imaging; droplets induced with 100 µM oleic acid; inhibition, % at 5.2 µM; 65% of 870 active;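 active means inhibition of lipid droplet metric at least 50%, with more than 300 cells in each of four replicates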;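 further: plate controls were DMSO with oleic acid for no effect and 5 µM Triacsin-C for full effect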
# AML12 cytotox = toxic to AML12 mouse hepatocytes in counter-screen; shares compounds with Hep lipid drop; DAPI nuclear morphology cytotoxicity imaging; stronger effect = higher value; cells fed 100 µM oleate overnight; z-score at 5 µM; 3% of 870 active; AID 463200; in the data active means z-score above about 6.3;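 further: compound exposure lasted overnight at 37 °C before fixation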
# AML12 tox conf = confirmation of cytotoxicity in AML12 mouse hepatocytes; cytotoxicity, % at 50 µM; shares compounds with Hep lipid drop; 530 tested, under 10 active; AML12 mouse hepatocyte viability, ATP luminescence; cells loaded with 100 µM oleic acid;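 active means cytotoxicity above 50% in each of four replicates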;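 further: compound exposure lasted overnight at 37 °C before the ATP read; 0% = DMSO-treated cells and 100% = wells with no cells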
# * marks the source's active call; other numbers are inactive results; · = no result shown.
SMILES,Fh CTSL1 inh,Hep lipid drop,Arrestin-AP2 inh,pCIP destab,Hep lipid conf,AML12 cytotox,AML12 tox conf
CC(Nc1nc(-c2ccc3c(c2)NC(=O)CO3)cs1)c1ccccc1 (stereo not drawn),0,4,-6,3,·,·,·
CC(C)COc1ccc(C(=O)Nc2ccccc2[N+](=O)[O-])cc1,1,-1,-5,-16,·,·,·
CC(=O)c1ccc(S(=O)(=O)N(Cc2cc3cc4c(cc3[nH]c2=O)OCCO4)CC2CCCO2)cc1 (stereo not drawn),0,·,26,-8,·,·,·
Cc1occc1C(=O)N/N=C/c1ccc(OCc2ccccc2)cc1,1,60*,49,-2,17,0.71,·
Cc1cc(N2CCOCC2)n2nc(C)c(-c3ccc(Cl)cc3)c2n1,1,98*,-11,1,110*,0.25,11
CCc1ccc(C(=O)CSc2nc3cc(S(=O)(=O)N4CCOCC4)ccc3n2CC)cc1,0,115*,24,0,22,-0.57,·
CCN(CC)S(=O)(=O)c1ccc(C(=O)NCc2ccc3[nH]c4c(c3c2)CCCC4)cc1,-1,85*,-8,1,90*,0.14,16
NC(=O)c1ccccc1NC(=O)/C=C/c1c(Cl)cccc1Cl,1,·,0,-17,·,·,·
Cc1cc(C)c2cc3c(N)c(C(=O)Nc4c(C)[nH]c(=O)[nH]c4=O)sc3nc2c1,1,-23,4,2,·,·,·
COc1cccc(OCC(O)CN2C(C)CCCC2C)c1 (stereo not drawn),-1,·,0,-7,·,·,·
CCOc1ccc(NS(=O)(=O)c2ccc(C(=O)N3CCC3)cc2)cc1,-5,71*,7,1,99*,-0.56,14
Cc1cc(C)nc(SC(C(=O)O)c2ccccc2)n1 (stereo not drawn),-6,2,1,-5,·,·,·
COc1ccc(/C=C(/NC(=O)c2ccc(C)cc2)C(=O)NCC2CCCO2)cc1 (stereo not drawn),2,27,19,6,·,·,·
O=C(Nc1ccc(Br)cc1)c1cccc(OC(=S)N2CCOCC2)c1,3,54*,21,-17,89*,0.81,20
CC(Sc1nnc(-c2ccccc2)c(-c2ccccc2)n1)C(=O)N1CCc2ccccc21 (stereo not drawn),-1,57*,8,-12,82*,-0.34,8
COCCNC(=S)N/N=C/c1c2ccccc2cc2ccccc12,4,-2,-1,5,·,·,·
CCCc1nc2nc(C)c(NS(=O)(=O)c3ccc4c(c3)CCCC4)c(=O)n2[nH]1,2,-8,-3,2,·,·,·
CCOc1ccc(CCNC(=O)CSc2cc(=O)n(C)c3ccccc23)cc1OCC,6,98*,2,-17,106*,-0.049,14
CCOC(=O)c1sc(S(C)(=O)=O)c2c1CCc1conc1-2,42*,-8,53,-7,·,·,·
CSCCC(NC(=O)c1ccco1)C(=O)NCC(c1ccco1)N1CCCCC1 (stereo not drawn),·,·,3,·,·,·,·
COc1ccc(CCNC(=O)CCOc2cc(C)ccc2C)cc1OC,·,68*,-8,-8,91*,-0.092,12
CCc1c(C#N)c(SCCC(=O)Nc2cccc(OC)c2)nc2c1C(=O)CC(C)(C)C2,3,58*,6,6,101*,0.69,3
CC(C)C[C@H]1CN=C(Nc2ccccc2)N1CC1CCCCCC1,20*,·,8,·,·,·,·
CC(C)Cn1c(N)c(C(=O)COC(=O)c2ccccc2C(=O)c2ccccc2)c(=O)n(C)c1=O,·,·,7,·,·,·,·
CCC(=O)Nc1cccc(-c2cnc3ccccc3n2)c1,-1,1,4,4,·,·,·
SMILES,Fh CTSL1 inh,Hep lipid drop,Arrestin-AP2 inh,pCIP destab,Hep lipid conf,AML12 cytotox,AML12 tox conf
O=C(COC(=O)c1ccccn1)Nc1ccc2c(c1)OCCO2,·,·,-7,·,·,·,·
COc1ccc(C2CC(c3ccccc3)=NN2C(=O)COC(=O)c2ccc(Cl)nc2)cc1 (stereo not drawn),-6,-4,2,-12,·,·,·
O=C(NCc1cccs1)C1CCC(CNS(=O)(=O)c2cccs2)CC1 (stereo not drawn),-3,52*,-10,-6,47,-0.91,·
CSc1nc(NCCOCCO)c2sc3nc(-c4ccco4)c4c(c3c2n1)CCC4,17*,·,16,-8,·,·,·
CC(C)Oc1ccc(C(=O)Nc2ccc(N3CCN(C(=O)c4ccco4)CC3)cc2)cc1,1,69*,9,-4,57,-0.23,-4
CC(=O)Nc1ccc(-c2cc(NC(C)=O)n(-c3ccccc3)n2)cc1,3,·,-6,-12,·,·,·
CCOC(=O)c1ccc(NC(=O)COc2ccc(S(=O)(=O)NC(C)(C)C)cc2)cc1,1,96*,-9,-6,107*,-0.023,3
Cc1cc(N(CCO)CCO)ccc1N=Nc1cc(F)ccc1F,8,115*,18,19,112*,0.88,20
C#CCSc1ncc(S(=O)(=O)c2ccccc2)c(=O)[nH]1,-1,14,-10,6,·,·,·
CC(C)(C)c1ccc(OCCC(=O)OCC(=O)NCc2ccccc2)cc1,-2,·,3,·,·,·,·
COc1cc2ncnc(NCc3ccc(Cl)cc3)c2cc1OC,0,51*,-2,5,70*,13*,·
CCN(C(=O)c1cc2c(=O)n3ccccc3nc2n1C)C1CCCCC1,6,-5,13,-14,·,·,·
COc1ccc(OC)c(NC(=O)c2cc3oc4ccccc4c3cc2O)c1,4,108*,-1,-5,18,0.11,·
COc1cc2ncnc(NCc3ccccc3Cl)c2cc1OC,1,52*,5,-3,65*,17*,·
CCCOc1ccc(C2C(C(=O)c3ccc(C)o3)=C(O)C(=O)N2Cc2ccco2)cc1 (stereo not drawn),3,23,-16,2,·,·,·
O=C(c1ccc(Cl)cc1)C1CCN(C(=O)NC2CCCCC2)CC1,-1,70*,12,9,85*,-0.19,10
CCN(C(=O)CN1C(=O)NC(CCSC)C1=O)C1CCS(=O)(=O)C1 (stereo not drawn),·,·,31,·,·,·,·
Cc1nc(NC(=O)C2CC2)sc1C(=O)N(C)C,-1,70*,2,-11,-17,-0.32,·
Cc1cc(C(c2ccc(O)cc2)c2cc(C)c(O)cc2C)c(C)cc1O,1,56*,9,-4,21,-0.96,·

# Screens (PubChem)
